# Hits are enriched below; roughly 2.3% of the tested compounds scored in any of these assays.
# TRPC4 block: inhibitors of mouse TRPC4 channel | Q9QUQ5 | HEK293 TRPC4beta/mu-opioid, DAMGO-evoked Fluo4 calcium flux; active compounds read low | B-score at 10 µM | actives 0.39% (n = 300,000);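 active = B-score over 3 SD under the library average, no early fluorescence shift, positive overall ratio signal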
#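 material = TRPC4beta/mu-opioid receptor HEK293 cell line | probe or stimulus = sequential submaximal and maximal DAMGO stimulation | compound dosing = one concentration per compound | measured by = Fluo4 Ca2+ flux fluorescence | evaluation = integrated fluorescence ratio relative to baseline, converted to per-well B score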
# Yeast superoxide: yeast age-related superoxide inhibition as caloric restriction mimetic | superoxide response (% of plate mean), % at 10 µM | S. cerevisiae aged cells, superoxide DHE fluorescence; active compounds read low | actives 0.18% (n = 330,000) | AID 2690;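 active = superoxide response under a set limit, about three screen SD below normal, cut at about 65% in these data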;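 note: yeast aged for seven days with compound at 30 °C before DHE staining; 100% = average MFI of all compound-treated wells on the plate with controls excluded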
# TRPC6 activator: activates the mouse TRPC6 cation channel. B-score at 10 µM. HEK293-TRPC6 membrane potential dye fluorescence; active compounds read high. actives 0.13% (n = 310,000). Q61143;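 active = B-score of the integrated fluorescence ratio above library mean plus 3 SD, and starting fluorescence ratio within library mean plus 5 SD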;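 note: higher score means more depolarization so channel activation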
# TRPC4 PAM: TRPC4 (mouse) allosteric potentiation; Q9QUQ5; HEK293 TRPC4beta/mu-opioid, DAMGO EC20, Fluo-4 Ca2+ flux; active compounds read high; B-score at 10 µM; actives 0.42% (n = 310,000); AID 2227;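 active = B-score of calcium response area above 5 SD of library B-scores, with initial fluorescence ratio within 5 SD of library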;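 note: B-score of integrated fluorescence ratio over time as area under calcium response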
# TRPC4 act: TRPC4 (mouse) channel activation; B-score at 10 µM; actives 0.49% (n = 310,000); HEK293 TRPC4beta/mu-opioid, Fluo4 calcium fluorescence; active compounds read high;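 active = B-score above 5 SD of library B-scores, and initial fluorescence ratio not above library mean plus 5 SD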;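 note: positive B-score marks a calcium rise read as TRPC4 activation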
#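 Technique: kinetic Fluo4 calcium fluorescence; Test system: TRPC4beta and mu-opioid receptor HEK293 stable cells; Measure: B-scored integrated calcium fluorescence ratio; Benchmarks: low control buffer alone, high control maximal DAMGO; Schedule: 45 min room-temperature Fluo4 loading, 110 s read.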
# TRPC6 inh: mouse TRPC6 channel inhibition | HEK293-TRPC6, membrane potential dye, ACh-evoked depolarization; active compounds read low | actives 1.1% (n = 310,000) | B-score at 10 µM | AID 2553 | Q61143;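 active = B-score under library mean minus 3 SD, initial fluorescence not abnormally high, positive integrated signal ratio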;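 note: B-score derived from integrated fluorescence ratio over the kinetic read; more negative B-score means stronger inhibition of depolarization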
# Superoxide pick: yeast aging superoxide inhibition, cherry pick confirmation | superoxide response (% of plate), % at 10 µM | S. cerevisiae aging, superoxide DHE fluorescence; active compounds read low | shares compounds with Yeast superoxide | actives 1% (n = 850);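 active = superoxide signal below 65% of the plate average of sample wells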;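 note: cells aged with compound for 7 days at 30 degrees C before staining; 100% equals mean DHE fluorescence of all compound wells on the plate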
# DHE counter: counter-screen for compounds affecting DHE oxidation and fluorescence in yeast. shares compounds with Yeast superoxide. S. cerevisiae BY4741, flow cytometry; active compounds read low. fluorescence response, % at 10 µM. 850 tested, under 10 active. AID 435000;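 active = fluorescence response below 15%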;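 note: percent of the mean fluorescence averaged over all compound wells on the plate; lower means stronger quenching of DHE signal or ROS scavenging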
# An asterisk follows results filed as active; i = inactive; / = not tested or not shown.
SMILES,TRPC4 block,Yeast superoxide,TRPC6 activator,TRPC4 PAM,TRPC4 act,TRPC6 inh,Superoxide pick,DHE counter
CCC(=O)Nc1ccccc1C(=O)OCC(=O)c1ccccc1,i,111,i,i,i,i,/,/
CC(C)(c1ccccc1)c1ccc(OCCN2CCOCC2)cc1,i,106,i,i,i,i,/,/
CC(=O)n1cc([C@@H]2C=C(C(=O)Nc3ccccc3)O[C@H](OCc3ccc(CO)cc3)C2)c2ccccc21,i,103,i,i,i,i,/,/
CC(C)C(=O)Nc1cc(S(=O)(=O)N2CCOCC2)ccc1N1CCCCC1,/,99,/,/,/,/,/,/
CC(C)(CNC(=O)c1ccccc1NS(C)(=O)=O)N1CCCCC1,i,93,i,i,i,i,/,/
O=C(c1ccc(Cl)cc1)C1CCCN(Cc2cccn2-c2cccnc2)C1 (stereo not given),i,102,i,i,i,i,/,/
COc1cccc(CN=C2Nc3ccccc3CS2)c1,i,105,i,i,i,i,/,/
CCn1c(=O)c2c(O)cc(=O)oc2c2ccccc21,i,48*,i,i,i,i,82,101
CC12CCCC[C@@H]1CCC1C2CCC2(C)C1CC[C@@]2(O)CNCCO (stereo not given in full),i,89,i,i,i,i,103,94
O=C(/C=C/c1ccccc1)NC(=S)NNC(=O)Cc1cccs1,i,50*,i,i,i,i,87,88
CCN(CC)S(=O)(=O)c1ccc(NC(=O)C(C)N(c2ccc(OC)cc2)S(C)(=O)=O)cc1 (stereo not given),i,80,i,i,i,i,/,/
Cc1ccc(-c2csc(NC(=O)c3ccc(F)cc3)c2C(=O)O)cc1,i,65*,i,i,i,i,87,105
Cc1ccc(S(=O)(=O)N2CCN(C(=O)COC(=O)CSc3cc(C)ccc3C)CC2)c(C)c1,/,82,/,/,/,/,/,/
CC1CCN(C(=O)N2c3ccccc3Sc3ccccc32)CC1,i,94,i,i,i,i,/,/
CCCN1CCN(C(=O)c2cc(COc3ccc(F)c(F)c3)on2)CC1,i,96,i,i,i,i,/,/
CC(=O)c1c(C)nc(-c2ccccc2)nc1NC(=O)C(C)C,i,99,i,i,i,i,/,/
CCOC(=O)c1ccc(N2C(=O)c3cccc4c(C(=O)O)ccc(c34)C2=O)cc1,i,114,i,i,i,i,/,/
O=C(Nc1scc(-c2ccccc2)c1C(=O)O)c1ccc(F)cc1,i,123,i,i,i,i,/,/
COc1cccc(NC(=S)N2CCC(NC(=O)c3ccco3)CC2)c1,i,119,i,i,i,i,/,/
CC(=O)COc1nc2c(c(-c3ccco3)c1C#N)CCc1ccccc1-2,i,65*,i,i,i,i,95,105
CCCCc1cc(=O)oc2cc(OCC(=O)N3CCC(C(=O)O)(c4ccccc4)CC3)ccc12,i,64*,i,i,i,i,113,95
Cc1cc(Br)ccc1NC(=O)CSCc1c(C)noc1C,/,86,/,/,/,/,/,/
COc1cc([N+](=O)[O-])ccc1-c1ccc(/C=N/NC(=O)c2ccccc2O)o1,i,/,i,i,i,i,/,/
O=S(=O)(c1cc(Cl)ccc1Cl)N1CCN2CCCC2C1 (stereo not given),i,87,i,i,i,i,/,/
CC(C)(C)NC(=O)c1cccc2c1-c1ccccc1C2=O,i,42*,i,i,i,i,103,111
SMILES,TRPC4 block,Yeast superoxide,TRPC6 activator,TRPC4 PAM,TRPC4 act,TRPC6 inh,Superoxide pick,DHE counter
C=C1CCC[C@]2(C)C[C@H]3OC(=O)C(CNCCN(CC)CC)[C@H]3CC12 (stereo not given in full),i,56*,i,i,i,i,96,95
Cc1cccc(C)c1NC(=O)c1nc(S(=O)(=O)Cc2ccccc2)ncc1Cl,i,111,i,i,i,i,/,/
Cc1onc(-c2ccccc2Cl)c1C(=O)N(C)C1CCCCC1,i,101,i,i,i,i,/,/
CCOC(=O)c1cnc2c(F)ccc(F)c2c1Sc1ccccc1,i,62*,i,i,i,i,86,111
c1ccc(CN2CCN(c3nc4ccccc4n4cnnc34)CC2)cc1,i,102,i,i,i,i,/,/
CC(C)c1nc(SCC(=O)N2CCc3ccccc32)n[nH]1,i,109,i,i,i,i,/,/
CC(=O)C1=C(O)C(=O)N(CCc2ccccc2)C1c1ccccc1[N+](=O)[O-] (stereo not given),i,59*,i,i,i,i,107,97
CCc1ccc(C(C)NC(=S)NC2CCCCC2)cc1 (stereo not given),i,102,i,i,i,i,/,/
O=C(NCCCN1CCCCCC1)C1CC(=O)N(CCc2ccccc2)C1 (stereo not given),i,91,i,i,i,i,/,/
CSc1ncc(Cl)c(C(=O)Nc2cccc(Cl)c2)n1,i,94,i,i,i,i,96,99
Cc1cc(N)ccc1NC(=O)CN1CCCC1,i,64*,i,i,i,i,91,92
O=c1cccccc1NCc1ccccc1,i,102,i,i,i,i,/,/
CCn1c2ccccc2c2cc([N+](=O)[O-])ccc21,i,98,i,i,i,i,99,93
O=C1COc2ccc(C(=O)NCc3ccc4c(c3)OCO4)cc2N1,i,64*,i,i,i,i,97,94
CCN(c1ccccc1)S(=O)(=O)c1ccc(N2CCN(c3ccc(OC)cc3)CC2)nc1,/,99,/,/,/,/,/,/
COc1ccc(/C=N/NC(=O)c2cccs2)c2ccccc12,i,102,i,i,i,i,/,/
Cc1ccc(-c2nn(C)c(=O)c3ccccc23)cc1CNC(=O)CSc1nc2ccccc2o1,i,92,i,i,i,i,/,/
COc1ccccc1-n1nnnc1SCC(=O)NC1CC1,i,97,i,i,i,i,/,/
